Results taken from ChEMBL document CHEMBL1141450, “Anthraquinones with quinone reductase-inducing activity and benzophenones from Morinda citrifolia (noni) roots” (J Nat Prod, 2007).

Legend:
[1] = test system: Hepa lclc7; assay: Induction of mouse quinone reductase in mouse Hepa lclc7 cells assessed as concentration required to double enzyme activity; format: cell-based
Method in brief: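 Quinone reductase induction assay in Hepa 1c1c7 murine hepatoma cells (ATCC CRL-2026), with isoliquiritigenin as the positive control. CD is the concentration needed to double QR activity.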

[2] = Chemoprevention index, ratio of IC50 for mouse Hepa lclc7 cells to activity against mouse quinone reductase; format: functional
Method in brief: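 Chemoprevention index is calculated as IC50 divided by CD. IC50 is the concentration giving 50% growth inhibition of Hepa 1c1c7 cells. CD is the concentration doubling quinone reductase activity in the same cells. Isoliquiritigenin is the positive control.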

[3] = Cytotoxicity against mouse Hepa lclc7 cells; format: cell-based
Method in brief: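 Hepa 1c1c7 murine hepatoma cells (ATCC CRL-2026) were tested in the QR induction assay format. IC50 is the concentration inhibiting cell growth by 50%.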

[4] = Cytotoxicity against mouse Hepa lclc7 cells at 20 ug/mL; format: cell-based

SMILES | Activity [1] [µM] | Ratio [2] | IC50 [3] [µM] | Activity [4]
O=C1c2ccccc2C(=O)c2cc(CO)c(O)cc21 | 0.94 | >83 | > 78 | –
Cc1c(O)cc2c(c1O)C(=O)c1ccccc1C2=O [Rubiadin] | 8.1 | >9 | > 74 | –
COc1c(O)cc2c(c1O)C(=O)c1ccc(O)cc1C2=O | 0.009 | – | – | Non-toxic
O=C(/C=C/c1ccc(O)cc1)c1ccc(O)cc1O [ISOLIQUIRITIGENIN] | 4.3 | 9.2 | 39 | –
Cc1c(O)cc2c(c1O)C(=O)c1ccc(O)cc1C2=O | 0.56 | 85 | 47 | –
O=C1c2ccccc2C(=O)c2c1ccc(O)c2O [ATHRAQUINONES A] | 12 | 5.1 | 62 | –
